Structures are written as SMILES.

Common to all, as to format: functional
The species entered for one test is Oryctolagus cuniculus. Description: Concentration required to inhibit PAF-induced maximum platelet aggregation in rabbit platelet-rich plasma. A digest of the protocol:
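PRP prepared by centrifugation at 250g, 10 min, 4 °C, and diluted with platelet-poor plasma (3000g, 10 min) to 3.5 × 10⁵ platelets/mm³. Aggregation triggered by C-18-PAF at 1.5 × 10^-8 M and read on a dual-channel aggregometer. IC50 from linear regression of at least four points, each the mean of one to three independent experiments.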

The subject of test [1] is Mus musculus. Description: Dosage required to inhibit PAF-induced mortality in mice by 50% through oral administration. The settings on record: read-out: ID50 (the source's name). A digest of the protocol:
(§1)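 Male Swiss mice, 22-26 g, groups of 10. Test article given iv (10 mL/kg, saline vehicle) 5 min before, or po (20 mL/kg, 1% Tween 80) 60 min before, tail-vein C-18-PAF 100 µg/kg plus propranolol 1 mg/kg. Mortality scored 2 h after PAF; % inhibition vs vehicle controls. ID50 by linear regression, ≥4 points.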

A further test concerns Rattus norvegicus. Description: Dose required to reduce the lowering of the arterial blood pressure caused by PAF by 50% after intravenous administration in rats. As to conditions: read-out: ID50 (the source's name). A digest of the protocol: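 Rats with both femoral veins catheterized, one for test compound and one for PAF (0.5 µg/kg). Compound given iv in saline (1 mL/kg) 3 min before PAF. Blood pressure monitored; % inhibition of hypotension calculated versus controls. ID50 from linear regression of at least four doses, each the mean of two or more independent experiments.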

Test [2] relates to Mus musculus. Description: Compound after an intravenous dose of 0.01 mg/Kg was tested for the inhibition of PAF-induced mortality in mice. In outline:
as §1

In the case of `Cc1nc2cnccc2n1CC1CCN(S(=O)(=O)CC(C)(C)c2ccccc2)CC1`, in the test filed under Oryctolagus cuniculus, the midpoint of inhibition, the IC50, lay at 6.2 nM. The ED50 in the test on Mus musculus [1] was greater than 1 mg/kg; in the test on Rattus norvegicus, 0.087 mg/kg. In the test with Mus musculus [2], this molecule showed an inhibition in vivo at 0.01 mg/kg of 50%.
Taken in the same sequence, the figures for `CCOC(=O)[C@@H](NC(=O)N1CCC(Cn2c(C)nc3cnccc32)CC1)c1ccccc1` were 16 nM, greater than 1 mg/kg, 0.061 mg/kg and 50%.

In general, IC50 refers to the concentration at which inhibition is half-maximal. The term inhibition in vivo denotes the change of the read-out against control, counted positive when it falls. A lower inhibition in vivo goes with a response near the control.

The record behind these values is ChEMBL document CHEMBL1129690, “Design, synthesis, and structure-activity relationship studies of novel 1-[(1-acyl-4-piperidyl)methyl]-1H-2- methylimidazo[4,5-c]pyridine derivatives as potent, orally active platelet-activating factor antagonists” (J Med Chem, 1996).
